Activity calls are given as the source filed them. The calls are words filed in the database; no cut-off is given here.
How the values were obtained:
518A2 [1] = assay: Antiproliferative activity against human 518A2 cells after 72 hrs by MTT assay; format: functional, cell-based
In short: (§1)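 MTT read-out after 72 h of continuous exposure. Viability is expressed as percentage of viable cells relative to untreated controls. IC50 comes from dose-response curves. Values are means±SD of four independent experiments (two for some entries). DMSO was below 1%, with vehicle controls at equal DMSO. Precipitation was excluded spectrometrically and microscopically.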

HT-29 [2] = assay: Antiproliferative activity against human HT-29 cells after 72 hrs by MTT assay; format: functional, cell-based; settings: HT-29, 72 h; in short: as §1
A2780 = assay: Antiproliferative activity against human A2780 cells after 72 hrs by SRB assay; format: functional, cell-based; settings: A2780, 72 h
In short: (§2)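 Ovarian A2780 and cisplatin-resistant A2780cis cells were exposed for 72 h and stained with SRB. IC50 comes from dose-response curves, as means±SD of three independent experiments. Final DMSO was below 1%, with matched vehicle controls.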

[3] = Antiproliferative activity against human A2780cis cells after 72 hrs by SRB assay; format: functional, cell-based; in short: as §2
DLD-1 = assay: Antiproliferative activity against human DLD1 cells after 72 hrs by MTT assay; format: functional, cell-based; settings: DLD-1, 72 h; in short: as §1
EA.hy 926 [4] = assay: Antiproliferative activity against human EAhy926 cells after 72 hrs by MTT assay; format: functional, cell-based; settings: EA.hy 926, 72 h; in short: as §1
PANC-1 = assay: Antiproliferative activity against human PANC1 cells after 72 hrs by MTT assay; format: functional, cell-based; settings: PANC-1, 72 h; in short: as §1
HCT-116 = assay: Antiproliferative activity against human HCT116 cells after 72 hrs by MTT assay; format: functional, cell-based; settings: HCT-116, 72 h; in short: as §1
[5] = Antiproliferative activity against human KB-V1/Vbl cells after 72 hrs by MTT assay; format: functional, cell-based; in short: as §1
[6] = Antiproliferative activity against human MCF7/Topo cells after 72 hrs by MTT assay; format: functional, cell-based; in short: as §1
EA.hy 926 [7] = assay: Antiangiogenic activity against human EAhy926 cells assessed as inhibition of tube formation on matrigel at 100 nM after 24 hrs by light microscopic analysis; format: functional, cell-based
In short: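 Ea.Hy926 endothelial hybrid cells were seeded on matrigel with compound and examined for tubular/cord-like network formation versus untreated controls. Viability under the same conditions was checked in parallel by MTT to exclude cytotoxic effects.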

EA.hy 926 [8] = assay: Cytotoxicity against human EAhy926 cells at 100 nM after 24 hrs by MTT assay relative to control; format: cell-based; settings: ea.hy 926, 24 h, 0.1 µM
HT-29 [9] = assay: Cell cycle arrest in human HT-29 cells assessed as accumulation of cells at sub G1 phase at 100 nM after 24 hrs by propidium iodide staining-based flow cytometric analysis (reference value: 1.2 +/- 0.3%); format: functional
HT-29 [10] = assay: Cell cycle arrest in human HT-29 cells assessed as accumulation of cells at sub G1 phase at 250 nM after 24 hrs by propidium iodide staining-based flow cytometric analysis (reference value: 1.2 +/- 0.3%); format: functional
HT-29 [11] = assay: Cell cycle arrest in human HT-29 cells assessed as accumulation of cells at sub G1 phase at 350 nM after 24 hrs by propidium iodide staining-based flow cytometric analysis (reference value: 1.2 +/- 0.3%); format: functional
HT-29 [12] = assay: Cell cycle arrest in human HT-29 cells assessed as accumulation of cells at G1 phase at 100 nM after 24 hrs by propidium iodide staining-based flow cytometric analysis (reference value: 75.1 +/- 1.1%); format: functional
HT-29 [13] = assay: Cell cycle arrest in human HT-29 cells assessed as accumulation of cells at G1 phase at 250 nM after 24 hrs by propidium iodide staining-based flow cytometric analysis (reference value: 75.1 +/- 1.1%); format: functional
HT-29 [14] = assay: Cell cycle arrest in human HT-29 cells assessed as accumulation of cells at G1 phase at 350 nM after 24 hrs by propidium iodide staining-based flow cytometric analysis (reference value: 75.1 +/- 1.1%); format: functional
HT-29 [15] = assay: Cell cycle arrest in human HT-29 cells assessed as accumulation of cells at S phase at 100 nM after 24 hrs by propidium iodide staining-based flow cytometric analysis (reference value: 12.3 +/- 0.4%); format: functional
HT-29 [16] = assay: Cell cycle arrest in human HT-29 cells assessed as accumulation of cells at S phase at 250 nM after 24 hrs by propidium iodide staining-based flow cytometric analysis (reference value: 12.3 +/- 0.4%); format: functional
HT-29 [17] = assay: Cell cycle arrest in human HT-29 cells assessed as accumulation of cells at S phase at 350 nM after 24 hrs by propidium iodide staining-based flow cytometric analysis (reference value: 12.3 +/- 0.4%); format: functional
HT-29 [18] = assay: Cell cycle arrest in human HT-29 cells assessed as accumulation of cells at G2/M phase at 100 nM after 24 hrs by propidium iodide staining-based flow cytometric analysis (reference value: 11.4 +/- 1.4%); format: functional
HT-29 [19] = assay: Cell cycle arrest in human HT-29 cells assessed as accumulation of cells at G2/M phase at 250 nM after 24 hrs by propidium iodide staining-based flow cytometric analysis (reference value: 11.4 +/- 1.4%); format: functional
HT-29 [20] = assay: Cell cycle arrest in human HT-29 cells assessed as accumulation of cells at G2/M phase at 350 nM after 24 hrs by propidium iodide staining-based flow cytometric analysis (reference value: 11.4 +/- 1.4%); format: functional
518A2 [21] = assay: Induction of apoptosis in human 518A2 cells at 100 nM after 24 hrs by TUNEL assay relative to control; format: functional
Tubulin (Homo sapiens) = Tubulin (Homo sapiens) (UniProt P68371+Q9H4B7+P0DPH7+P68366+Q13509+Q71U36+P04350+Q3ZCM7+P07437+P68363+Q9BQE3+Q6PEY2+Q13885+Q9BVA1+Q9BUF5); assay: Induction of microtubule disruption in human 518A2 cells at 100 nM after 3 hrs by DAPI staining-based fluorescence microscopic analysis; format: cell-based
In short: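 Microtubule organization in 518A2 melanoma cells was checked by tubulin immunofluorescence staining after 3 h exposure to 100 nM, with DAPI as the nuclear counterstain. Images come from two independent experiments.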

Tubulin = Tubulin (Sus scrofa, UniProt P02554+P02550); assay: Inhibition of porcine brain tubulin polymerization after 2 hrs
518A2 [22] = assay: Effect on F-actin in human 518A2 cells assessed as thick stress fibers formation at 100 nM after 3 hrs by DAPI staining-based fluorescence microscopic analysis; format: cell-based
In short: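 518A2 melanoma cells were treated with 100 nM for 3 h. Filamentous actin was fluorescence-labelled, nuclei were counterstained with DAPI, and the cells were imaged by fluorescence microscopy. Images come from two independent experiments.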

518A2 [23] = assay: Antimigratory activity against human 518A2 cells at 50 nM after 48 hrs by wound healing assay; format: functional, cell-based
Chorioallantoic membrane [24] = assay: Antiangiogenic activity in Leghorn chicken embryo chorioallantoic membrane assessed as induction of hemorrhages at 5 nmol after 6 hrs by light microscopic analysis; format: functional, tissue-based; settings: Gallus gallus
In short: (§3)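 Fertilized chicken eggs, CAM assay. Compound was applied topically into a small silicon foil ring placed on the CAM. The membrane and its extraembryonal blood vessels were monitored over 24 h, with observations at 6 h and 24 h post application.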

Chorioallantoic membrane [25] = assay: Antiangiogenic activity in Leghorn chicken embryo chorioallantoic membrane assessed as reduction in blood vessel area at 5 nmol after 6 hrs by light microscopic analysis relative to control; format: functional, tissue-based; parameters: scale not given: the % may be the effect or the level left; settings: Gallus gallus
In short: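 The CAM assay was run with topical application into a silicon foil ring atop the CAM of fertilized chicken eggs. Area covered by blood vessels was quantified by fractal analysis relative to control.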

Chorioallantoic membrane [26] = assay: Antiangiogenic activity in Leghorn chicken embryo chorioallantoic membrane assessed as effect on blood vessel length at 5 nmol after 6 hrs by light microscopic analysis; format: functional, tissue-based; settings: Gallus gallus; in short: as §3
518A2 [27] = assay: Induction of apoptosis in human 518A2 cells assessed as accumulation at subG1 phase; format: functional, cell-based
518A2 [28] = assay: Induction of cell cycle arrest in human 518A2 cells; format: functional, cell-based
HT-29 [29] = assay: Cell cycle arrest in human HT-29 cells assessed as accumulation of cells at G2/M phase after 24 hrs by propidium iodide staining-based flow cytometric analysis; format: functional
Chorioallantoic membrane [30] = assay: Antiangiogenic activity in Leghorn chicken embryo chorioallantoic membrane assessed as reduction in size of main blood vessels at 5 nmol after 6 hrs by light microscopic analysis; format: functional, tissue-based; settings: Gallus gallus; in short: as §3
Chorioallantoic membrane [31] = assay: Antiangiogenic activity in Leghorn chicken embryo chorioallantoic membrane assessed as induction of contraction at 5 nmol after 6 to 24 hrs by light microscopic analysis; format: functional, tissue-based; settings: Gallus gallus; in short: as §3
Chorioallantoic membrane [32] = assay: Antiangiogenic activity in Leghorn chicken embryo chorioallantoic membrane assessed as induction of irritation at 5 nmol after 6 to 24 hrs by light microscopic analysis; format: functional, tissue-based; settings: Gallus gallus; in short: as §3
[33] = Toxicity in human A2780 cells xenografted nude mouse at 30 mg/kg administered on every other day and measured after 24 hrs; format: organism-based; settings: in vivo

Compound: COc1c(Br)cc(C2C(C#N)=C(N)Oc3c2ccc2ccccc32)cc1Br (stereo not given)
- Activity (518A2 [1]): Dose-dependent effect
- IC50 (518A2 [1]; 518A2, 72 h): 24.4 nM
- IC50 (HT-29 [2]): 52.1 nM
- IC50 (A2780): 12.1 nM
- IC50 [3]: 15.8 nM
- IC50 (DLD-1): 39.5 nM
- IC50 (EA.hy 926 [4]): 15.9 nM
- IC50 (PANC-1): 14.7 nM
- IC50 (HCT-116): 19.1 nM
- IC50 [5]: 33.4 nM
- IC50 [6]: 24.8 nM
- Activity (EA.hy 926 [7]): Active
- Activity (EA.hy 926 [8]): > 68%
- Activity (HT-29 [9]): 2.7%
- Activity (HT-29 [10]): 4.4%
- Activity (HT-29 [11]): 5.3%
- Activity (HT-29 [12]): 51.8%
- Activity (HT-29 [13]): 26.8%
- Activity (HT-29 [14]): 19.9%
- Activity (HT-29 [15]): 19.4%
- Activity (HT-29 [16]): 13.9%
- Activity (HT-29 [17]): 10.6%
- Activity (HT-29 [18]): 26.1%
- Activity (HT-29 [19]): 55%
- Activity (HT-29 [20]): 64.3%
- Activity (518A2 [21]): 46.5%
- Activity (Tubulin (Homo sapiens)): Active
- I50 (Tubulin): 13 µM
- Activity (518A2 [22]): Active
- Activity (518A2 [23]): Active
- Activity (Chorioallantoic membrane [24]): inactive
- Activity (Chorioallantoic membrane [25]): 45%
- Activity (Chorioallantoic membrane [26]): Active
- Activity (518A2 [27]): Active
- Activity (518A2 [28]): inactive
- Activity (HT-29 [29]): Dose-dependent effect
- Activity (Chorioallantoic membrane [30]): Active
- Activity (Chorioallantoic membrane [31]): Active
- Activity (Chorioallantoic membrane [32]): Active
- Activity [33]: Toxic
